Source: ChEMBL document CHEMBL4680111, “Target Validation and Identification of Novel Boronate Inhibitors of the Plasmodium falciparum Proteasome” (J Med Chem, 2018)
Activity calls are given as the source filed them. The rule behind the calls is not given here.

Legend:
[1] = tested on: Plasmodium falciparum 3D7; assay: Inhibition of 20S proteasome beta 1 subunit from bortezomib resistant Plasmodium falciparum 3D7 trophozoite infected erythrocytes assessed as inhibition of BMV037 probe labeling at 1 to 10 uM incubated for 1 hr by SDS-PAGE analysis; conditions: dose 1-10 µM
[2] = molecular target: T1, Proteasome subunit beta type-8 (Homo sapiens) (UniProt P28062); assay: Inhibition of human 20S immunoproteasome beta 5 subunit assessed as inhibition of BMV037 probe labeling at 1 to 10 uM incubated for 1 hr by SDS-PAGE analysis; conditions: dose 1-10 µM
T1 sequence (whole entry): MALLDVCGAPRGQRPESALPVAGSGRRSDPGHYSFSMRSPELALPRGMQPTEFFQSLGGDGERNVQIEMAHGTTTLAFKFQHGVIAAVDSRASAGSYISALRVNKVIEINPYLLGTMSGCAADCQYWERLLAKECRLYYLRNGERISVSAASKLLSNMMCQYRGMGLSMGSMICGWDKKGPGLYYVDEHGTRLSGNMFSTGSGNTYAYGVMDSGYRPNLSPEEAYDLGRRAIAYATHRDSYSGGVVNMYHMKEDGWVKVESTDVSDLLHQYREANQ
In short: (§1)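 Purified human immuno-20S (20 nM) was incubated with compound at 37°C for 1 h, then labelled with 10 µM BMV037 at 37°C for 2 h. Samples were run on 4-12% Bis-Tris gel with MES buffer, and active subunits were visualised by Cy5 fluorescence.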

Plasmodium falciparum [3] = assay: Antiplasmodial activity against sorbitol synchronized ring stage bortezomib-resistant Plasmodium falciparum 3D7 clone B1a assessed as reduction in parasitemia incubated for 72 hrs by Syto-61 staining dye based flow cytometry analysis; format: functional; conditions: read-out: LD50 (the source's name)
In short: (§2)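 Sorbitol-treated ring-stage parasites in O+ human erythrocytes were incubated with compound for 72 h, and viability was read in the second cycle. Read-out was Syto-61 (2 µM) flow cytometry of parasitemia, normalized to untreated and 2 µM DHA-killed controls. Mean ± SEM of three independent experiments.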

[4] = Inhibition of Plasmodium falciparum 20S proteasome beta 1 subunit caspase-like activity using fluorogenic peptide Ac-nLPnLD-AMC as substrate in presence of PA28alpha incubated for 1 to 2 hrs by fluorescence microplate reader assay
[5] = Inhibition of Plasmodium falciparum 20S proteasome beta 5 subunit chymotrypsin-like activity using fluorogenic peptide Ac-WLA-AMC as substrate in presence of PA28alpha incubated for 1 to 2 hrs by fluorescence microplate reader assay
Plasmodium falciparum [6] = assay: Antiplasmodial activity against sorbitol synchronized ring stage Plasmodium falciparum 3D7 assessed as reduction in parasitemia incubated for 72 hrs by Syto-61 staining dye based flow cytometry analysis; format: functional; conditions: read-out: LD50 (the source's name); in short: as §2
Plasmodium falciparum [7] = assay: Inhibition of proteasome in Plasmodium falciparum trophozoite stage transfected with GFP-DD assessed as reduction in GFP-DD fusion protein degradation at 0.02 to 0.5 uM incubated for 3 hrs in absence of Shield-1 by Western blot analysis; conditions: dose 0.02-0.5 µM
In short: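 GFP-DD reporter parasites were held in Shield-1 for 24 h, washed out, then treated as trophozoites (5% hematocrit, 5% parasitemia) with compound for 3 h at 37°C. […] Representative of four independent experiments.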

[8] = molecular target: T2, Proteasome subunit beta type-9 (Homo sapiens) (UniProt P28065); assay: Inhibition of human 20S immunoproteasome beta 1 subunit assessed as inhibition of BMV037 probe labeling at 1 to 10 uM incubated for 1 hr by SDS-PAGE analysis; conditions: dose 1-10 µM; in short: as §1
T2 sequence (whole entry): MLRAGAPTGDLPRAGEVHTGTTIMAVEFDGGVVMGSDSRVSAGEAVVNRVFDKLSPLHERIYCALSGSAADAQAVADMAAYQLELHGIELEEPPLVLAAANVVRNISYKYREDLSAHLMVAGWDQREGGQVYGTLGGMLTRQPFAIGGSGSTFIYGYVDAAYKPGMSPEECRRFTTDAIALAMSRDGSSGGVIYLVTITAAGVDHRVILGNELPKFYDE

[9] = Inhibition of Plasmodium falciparum 20S proteasome beta 2 subunit trypsin-like activity using fluorogenic peptide Ac-WLR-AMC as substrate in presence of PA28alpha incubated for 1 to 2 hrs by fluorescence microplate reader assay
[10] = molecular target: T3, Proteasome component C5 (Homo sapiens) (UniProt P20618); assay: Inhibition of human 20S constitutive proteasome beta 1 subunit assessed as inhibition of BMV037 probe labeling at 1 to 10 uM incubated for 1 hr by SDS-PAGE analysis; conditions: dose 1-10 µM
T3 sequence (whole entry): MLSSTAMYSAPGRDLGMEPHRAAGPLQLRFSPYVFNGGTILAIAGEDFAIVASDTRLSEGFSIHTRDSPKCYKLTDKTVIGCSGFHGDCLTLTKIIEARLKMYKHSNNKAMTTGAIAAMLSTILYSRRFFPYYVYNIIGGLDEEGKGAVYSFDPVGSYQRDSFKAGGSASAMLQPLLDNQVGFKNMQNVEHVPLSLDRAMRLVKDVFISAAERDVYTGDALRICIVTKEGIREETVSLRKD
In short: (§3)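 Purified human constitutive 20S (20 nM) was treated with compound at 37°C for 1 h, then labelled with 10 µM BMV037 at 37°C for 2 h. Samples were run on 10% Bis-Tris gel with MOPS buffer, and active subunits were detected by Cy5 fluorescence scan.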

[11] = tested on: Plasmodium falciparum 3D7; assay: Inhibition of 20S proteasome beta 5 subunit from bortezomib resistant Plasmodium falciparum 3D7 trophozoite infected erythrocytes assessed as inhibition of BMV037 probe labeling at 1 to 10 uM incubated for 1 hr by SDS-PAGE analysis; conditions: dose 1-10 µM
[12] = molecular target: T4, Proteasome Macropain subunit MB1 (Homo sapiens) (UniProt P28074); assay: Inhibition of human 20S constitutive proteasome beta 5 subunit assessed as inhibition of BMV037 probe labeling at 1 to 10 uM incubated for 1 hr by SDS-PAGE analysis; conditions: dose 1-10 µM; in short: as §3
T4 sequence (whole entry): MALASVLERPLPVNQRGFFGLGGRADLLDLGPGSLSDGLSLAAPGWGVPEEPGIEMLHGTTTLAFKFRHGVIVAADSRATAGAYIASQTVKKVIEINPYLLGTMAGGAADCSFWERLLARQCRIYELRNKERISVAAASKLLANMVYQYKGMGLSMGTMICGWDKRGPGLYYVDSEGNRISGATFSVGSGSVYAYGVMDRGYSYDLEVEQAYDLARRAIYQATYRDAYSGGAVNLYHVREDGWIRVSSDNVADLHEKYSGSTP

Plasmodium falciparum [13] = assay: Antiplasmodial activity against DHA-sensitive and sorbitol synchronized ring stage forms of Plasmodium falciparum Cam3.II^rev expressing K13 wild-type genotype assessed as reduction in parasitemia incubated for 3 hrs by pulse exposure based Syto-61 staining dye based flow cytometry analysis; format: functional; conditions: read-out: LD50 (the source's name)
In short: (§4)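 Tightly synchronized early-ring parasites (1-3 h post-invasion) exposed to compound for 3 h, then viability assessed in the next cycle. Cells stained with 2 µM Syto-61 and parasitemia read by flow cytometry, normalized to untreated and kill controls (2 µM DHA, 48-72 h). Mean ± SEM of three independent experiments.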

Plasmodium falciparum [14] = assay: Antiplasmodial activity against sorbitol synchronized ring stage bortezomib-resistant Plasmodium falciparum 3D7 clone B2a assessed as reduction in parasitemia incubated for 72 hrs by Syto-61 staining dye based flow cytometry analysis; format: functional; conditions: read-out: LD50 (the source's name); in short: as §2
Plasmodium falciparum [15] = assay: Antiplasmodial activity against DHA-resistant and sorbitol synchronized ring stage forms of Plasmodium falciparum Cam3.II^R539T expressing K13 mutant assessed as reduction in parasitemia incubated for 3 hrs by pulse exposure based Syto-61 staining dye based flow cytometry analysis; format: functional; conditions: read-out: LD50 (the source's name); in short: as §4
[16] = Selectivity index, ratio of LD50 for cytotoxicity against human HepG2 cells to LD50 for antiplasmodial activity against Plasmodium falciparum 3D7 sorbitol-treated ring stage; format: toxicity, cell-based; conditions: read-out: Selectivity Index
[17] = molecular target: T5, Proteasome Macropain subunit MB1 (Homo sapiens, UniProt P28074); assay: Inhibition of human 20S constitutive proteasome beta 5 subunit chymotrypsin-like activity using fluorogenic peptide Ac-WLA-AMC as substrate in presence of PA28alpha incubated for 1 to 2 hrs by fluorescence microplate reader assay
T5 sequence (P28074 whole entry): T4 sequence (whole entry)

[18] = molecular target: T6, Proteasome subunit beta type-9 (Homo sapiens, UniProt P28065); assay: Inhibition of human 20S immunoproteasome beta 1 subunit caspase-like activity using fluorogenic peptide Ac-nLPnLD-AMC as substrate in presence of PA28alpha incubated for 1 to 2 hrs by fluorescence microplate reader assay
T6 sequence (P28065 whole entry): T2 sequence (whole entry)

[19] = molecular target: T7, Proteasome subunit beta type-6 (Homo sapiens, UniProt P28072); assay: Inhibition of human 20S constitutive proteasome beta 1 subunit caspase-like activity using fluorogenic peptide Ac-nLPnLD-AMC as substrate in presence of PA28alpha incubated for 1 to 2 hrs by fluorescence microplate reader assay
T7 sequence (P28072 whole entry): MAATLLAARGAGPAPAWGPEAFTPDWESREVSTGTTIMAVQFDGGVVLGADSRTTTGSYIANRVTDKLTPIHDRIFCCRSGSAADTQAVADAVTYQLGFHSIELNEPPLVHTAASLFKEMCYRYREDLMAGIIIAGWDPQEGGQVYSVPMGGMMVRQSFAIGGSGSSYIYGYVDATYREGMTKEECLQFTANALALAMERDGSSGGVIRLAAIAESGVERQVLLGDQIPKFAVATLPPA

[20] = molecular target: T8, Proteasome subunit beta type-7 (Homo sapiens, UniProt Q99436); assay: Inhibition of human 20S constitutive proteasome beta 2 subunit trypsin-like activity using fluorogenic peptide Ac-WLR-AMC as substrate in presence of PA28alpha incubated for 1 to 2 hrs by fluorescence microplate reader assay
T8 sequence (Q99436 whole entry): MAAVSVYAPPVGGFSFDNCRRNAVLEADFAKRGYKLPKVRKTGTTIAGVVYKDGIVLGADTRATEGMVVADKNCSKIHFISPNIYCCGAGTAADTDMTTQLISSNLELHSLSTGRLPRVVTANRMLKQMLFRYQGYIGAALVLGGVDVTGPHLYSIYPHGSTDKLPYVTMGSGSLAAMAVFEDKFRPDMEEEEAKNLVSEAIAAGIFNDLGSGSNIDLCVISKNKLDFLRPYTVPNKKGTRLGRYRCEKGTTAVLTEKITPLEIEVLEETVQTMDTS

[21] = molecular target: T9, Proteasome subunit beta type-10 (Homo sapiens, UniProt P40306); assay: Inhibition of human 20S immunoproteasome beta 2 subunit trypsin-like activity using fluorogenic peptide Ac-WLR-AMC as substrate in presence of PA28alpha incubated for 1 to 2 hrs by fluorescence microplate reader assay
T9 sequence (P40306 whole entry): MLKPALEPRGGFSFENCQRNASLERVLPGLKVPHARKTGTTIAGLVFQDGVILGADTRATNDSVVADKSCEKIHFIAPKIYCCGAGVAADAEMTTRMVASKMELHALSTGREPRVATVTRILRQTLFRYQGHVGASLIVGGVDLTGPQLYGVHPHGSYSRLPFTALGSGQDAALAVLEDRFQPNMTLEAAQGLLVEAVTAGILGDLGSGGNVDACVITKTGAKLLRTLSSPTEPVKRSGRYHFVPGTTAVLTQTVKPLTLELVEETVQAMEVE

[22] = tested on: Plasmodium falciparum 3D7; assay: Inhibition of 20S proteasome beta 5 subunit in bortezomib-resistant Plasmodium falciparum 3D7 assessed as inhibition of BMV037 probe labeling at 1 to 10 uM incubated for 1 hr by SDS-PAGE analysis; conditions: dose 1-10 µM
[23] = molecular target: T10, Proteasome subunit beta type-8 (Homo sapiens, UniProt P28062); assay: Inhibition of human 20S immunoproteasome beta 5 subunit chymotrypsin-like activity using fluorogenic peptide Ac-WLA-AMC as substrate in presence of PA28alpha incubated for 1 to 2 hrs by fluorescence microplate reader assay
T10 sequence (P28062 whole entry): T1 sequence (whole entry)

Plasmodium falciparum [24] = assay: Inhibition of Plasmodium falciparum 20S proteasome beta 5 subunit chymotrypsin-like activity using fluorogenic peptide Ac-WLA-AMC as substrate in presence of PA28alpha at 0.8 uM measured over 5 hrs by fluorescence microplate reader assay
Plasmodium falciparum [25] = assay: Inhibition of Plasmodium falciparum 20S proteasome beta 2 subunit trypsin-like activity using fluorogenic peptide Ac-WLR-AMC as substrate in presence of PA28alpha at 0.8 uM measured over 5 hrs by fluorescence microplate reader assay
Plasmodium falciparum [26] = assay: Inhibition of Plasmodium falciparum 20S proteasome beta 1 subunit caspase-like activity using fluorogenic peptide Ac-nLPnLD-AMC as substrate in presence of PA28alpha at 0.8 uM measured over 5 hrs by fluorescence microplate reader assay

## CC(C)C[C@H](NC(=O)[C@H](Cc1ccccc1)NC(=O)c1cnccn1)B(O)O [BORTEZOMIB]
[1]
  inhibition: Active
[2]
  inhibition: Active
Plasmodium falciparum [3]
  LC50: 1300 nM
[4]
  IC50: 320 nM
[5]
  IC50: 53 nM
Plasmodium falciparum [6]
  LC50: 60 nM
Plasmodium falciparum [7]
  inhibition: Active
[8]
  inhibition: Active
[9]
  IC50: 1600 nM
[10]
  inhibition: Active
[11]
  inhibition: Active
[12]
  inhibition: Active
Plasmodium falciparum [13]
  LC50: 180 nM
Plasmodium falciparum [14]
  LC50: 1100 nM
Plasmodium falciparum [15]
  LC50: 120 nM

## CC(=O)N1CCC[C@H]1C(=O)N[C@@H](C)C(=O)N[C@@H](CC(C)C)B(O)O
[16]
  selectivity ratio: 15
[17]
  IC50: 97 nM
[4]
  IC50: 3000 nM
[18]
  IC50: 13 nM
[5]
  IC50: 2900 nM
[19]
  IC50: 320 nM
Plasmodium falciparum [6]
  LC50: 160 nM
[20]
  IC50: > 10000 nM
[21]
  IC50: > 10000 nM
[9]
  IC50: > 10000 nM
[22]
  inhibition: inactive
[23]
  IC50: 63 nM
Plasmodium falciparum [13]
  LC50: 1800 nM
Plasmodium falciparum [15]
  LC50: 1500 nM

## CC(C)C[C@H](NC(=O)[C@H](CCc1ccccc1)NC(=O)CN1CCOCC1)C(=O)N[C@@H](Cc1ccccc1)C(=O)N[C@@H](CC(C)C)C(=O)[C@@]1(C)CO1
Plasmodium falciparum [24]
  inhibition: Active
Plasmodium falciparum [25]
  inhibition: Active
Plasmodium falciparum [26]
  inhibition: inactive
